FLuc stim CS: affects firefly luciferase, flagging false hits in luciferase stimulation screens | activation factor at 10 µM | AID 1027 | 200,000 tested, under 10 active | ATPlite luciferase biochemical, luminescence, 10 min; 0 = ATP-free wells, 1 = DMSO control;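 active = luciferase activation factor, scaled between plate controls, of at least 2 with compound at 10 µM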
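Assay system: Luciferase/luciferin detection reagent, cell-free biochemical luciferase assay / Also added: ATP substrate / Schedule: 10 min at ambient temperature / Measured by: luminescence measurement of luciferase light output / Benchmarks: low control with PBS replacing ATP, high control enzyme plus ATP without compound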
FLuc inhib CS: inhibits firefly luciferase, flagging false hits in luciferase inhibition screens; P08659; ATPLite firefly luciferase biochemical luminescence, 10 min; inhibition, % at 10 µM; hit rate 1.5% among 200,000; AID 1006;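 active = inhibition above about 50% when tested at 10 µM, limit read from the data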
ABCG2 inh: human ABCG2 inhibition, ABCB1 as counter-screen. IgMXP3 cells, JC-1 efflux, flow cytometry. inhibition, % at 6.6 µM. hit rate 0.1% among 190,000. AID 1325;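 active = inhibition above 80%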;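 also: 0% = DMSO and 100% = nicardipine control wells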
Target sequence (Q9UNQ0 whole entry, looked up): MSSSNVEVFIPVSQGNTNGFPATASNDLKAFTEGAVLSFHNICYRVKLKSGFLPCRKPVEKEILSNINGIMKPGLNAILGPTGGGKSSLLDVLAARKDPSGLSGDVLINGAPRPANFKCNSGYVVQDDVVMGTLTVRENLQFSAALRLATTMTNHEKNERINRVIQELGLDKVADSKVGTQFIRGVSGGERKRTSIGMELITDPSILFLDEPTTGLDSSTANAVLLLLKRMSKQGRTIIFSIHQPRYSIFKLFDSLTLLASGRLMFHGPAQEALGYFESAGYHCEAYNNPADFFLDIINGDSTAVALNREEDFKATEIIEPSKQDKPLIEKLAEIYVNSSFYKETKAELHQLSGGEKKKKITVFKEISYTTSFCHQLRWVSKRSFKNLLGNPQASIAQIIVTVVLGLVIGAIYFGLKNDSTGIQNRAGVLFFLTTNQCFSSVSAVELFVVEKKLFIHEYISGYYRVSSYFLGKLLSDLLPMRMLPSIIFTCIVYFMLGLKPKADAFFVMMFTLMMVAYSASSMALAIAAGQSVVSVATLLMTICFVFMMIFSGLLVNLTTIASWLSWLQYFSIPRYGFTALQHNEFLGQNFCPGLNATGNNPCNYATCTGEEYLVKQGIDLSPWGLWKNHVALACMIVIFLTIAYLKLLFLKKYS
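Times: 10 min at 25 °C | Test system: Two drug-resistant human cell lines, ABCG2 and ABCB1 | Quantity: 3 million cells/mL final, two lines in 1:1 ratio | Signal: Flow cytometry, 530 nm JC-1 signal | Dosing: Compound at 6.6 µM | Controls: Nicardipine and DMSO wells | Reagent: JC-1 as fluorescent efflux pump substrate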
ABCB1 inh: blocks JC-1 efflux by human ABCB1 transporter; CCRF-Adr cells, flow cytometry; inhibition, % at 6.6 µM; hit rate 0.067% among 190,000; AID 1326; in the data active = inhibition above about 40%;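 also: 0% = vehicle and 100% = reference inhibitor; higher value means more JC-1 retained so stronger ABCB1 efflux block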
Redox H2O2 prof: compounds producing H2O2 with reducing agent – biochemical, NIH compound library profiling, artefact control for MLSCN library redox annotation, primary screen; DTT-dependent redox cycling H2O2, phenol red/HRP absorbance; 100% = 100 µM peroxide control, 0% = buffer; activation, % at 10 µM; hit rate 0.03% among 200,000; AID 878;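 active = activation of at least 50% relative to the plate's high and low controls in the primary single-dose screen; inactive = activation below 50%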;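 also: compound incubated with DTT at 0.8 mM final as the reducing agent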
Measles CPE: protection of cells from measles virus; hit rate 1.5% among 140,000; protection (pct of control), % at 4 µM; Measles virus-infected cells, CPE protection, absorbance; in the data active = protection mostly above about 24%, no sharp cut-off; inactive = mostly below about 26%
The depositor's hits bear a star; / = no result given. Hits are enriched below; roughly 2.7% of the tested compounds scored in any of these assays.

SMILES	FLuc stim CS	FLuc inhib CS	ABCG2 inh	ABCB1 inh	Redox H2O2 prof	Measles CPE
CC(C)Cc1c(O)nc(SCCN2CCOCC2)[nH]c1=O	1	-3	3	1	3	72*
O=C(Nc1ccccc1-c1ccccc1)c1ccc(NC(=O)c2ccco2)cc1	1.1	-6	3	1	0	28
CCOC(=O)c1c(C)n(C)c2ccc(OC(=O)c3ccc([N+](=O)[O-])cc3)cc12	1.1	-6	11	1	2	9
O=C(COC(=O)COc1ccccc1)Nc1ccc(OC(F)(F)F)cc1	1	-3	0	0	0	5
CCOC(=O)CCc1c(C)c2c(C)nn(-c3ccccc3)c2[nH]c1=O	1	-1	11	1	-1	0
COc1ccc(-c2noc(CN(C)Cc3ccc(C)o3)n2)cc1	1	-1	0	0	-1	/
Cc1cccc(NC(=O)C2C3C=CC(C4CC34)C2C(=O)O)c1 (configuration not stated)	0.9	10	-3	0	-3	49*
COC(=O)N1[C@H](C)C=C[C@]1(Cc1ccccc1)C(=O)O	1	-1	2	1	-1	9
CC(=O)n1cc([C@@H]2C=C(C(=O)Nc3ccccc3)O[C@H](OCCCCO)C2)c2ccccc21	1.1	-9	6	17	1	/
Cc1cccc(N(CC(=O)NC2CCCCC2)C(=O)CCCC(=O)Nc2ccccn2)c1	1.1	-8	10	2	1	33*
COC(=O)c1cn[nH]c1NC(=S)Nc1ccc(C)cc1Cl	0.5	54*	3	-1	3	16
Fc1ccc(CN2CCN(c3ncccn3)CC2)cc1	1	-2	4	1	0	36*
O=C(/C=C/c1ccccc1)N/C(=C/c1ccccc1)C(=O)N1CCCCC1	1	-4	-2	2	-3	47*
N#C/C(=N\Nc1ccccc1)C(=N)N1CCCCC1	0.4	61*	2	0	0	23
C[C@@H](C(=O)Nc1ccc2ccccc2c1)[C@H]1C[C@]1(C)[C@H](NC(=O)OCc1ccccc1)c1ccccc1	1	-2	8	0	1	38*
CCOC(=O)C(=O)NNc1cccc(C)c1C	1	2	-1	0	-1	45*
COc1cccc(NC(=O)C(NCC(C)(C)CN(C)C)c2ccccc2)c1 (configuration not stated)	1	-2	2	1	-2	46*
CCn1cc(C(=O)N2CCN(c3ccc(C(C)=O)cc3)CC2)c2cc(OC)c(OC)cc2c1=O	1.1	-5	4	1	0	/
Oc1c(/C=N/Nc2cccc3cccnc23)ccc2ccccc12	0.9	6	-1	-7	6	8
Cc1ccc(-c2nc3ccc([N+](=O)[O-])cc3[nH]2)cc1	0.4	61*	4	0	-2	/
COc1c2c(nc3occc13)C(CCC(C)(C)O)(OC)C(O)CC2 (configuration not stated)	1	-2	1	0	0	76*
CCCOC(=O)Nc1ccc(N2CCCCC2)cc1	0.4	59*	-1	0	-1	9
CC1(C(=O)NCCc2c[nH]c3ccccc23)C=CCN1C(=O)c1ccccc1 (configuration not stated)	1	-1	0	1	0	6
CCN(CC)c1ccc(C2C(C(=O)OC(C)C)C(=O)CC(C)(O)C2C(=O)OC(C)C)cc1 (configuration not stated)	1.1	-8	2	1	-2	12
O=C(/C=C/c1ccco1)Nc1cc(Cl)ccc1C(=O)O	0.6	39	-6	-4	-1	21
SMILES	FLuc stim CS	FLuc inhib CS	ABCG2 inh	ABCB1 inh	Redox H2O2 prof	Measles CPE
Cc1cccc(C2=N/C(=C\c3cccs3)C(=O)O2)c1	0.3	65*	4	-1	-1	/
Nc1ccc(Nc2nc(-c3ccncc3)cs2)cc1	0.4	59*	-2	0	-1	2
CCOC(=O)N1CCN(C(=O)CSc2ccc(-c3ccc(OC)cc3)nn2)CC1	0.4	58*	2	1	0	/
O=C(N/N=C/C(Br)=C\c1ccccc1)c1n[nH]c2c1CCC2	0.6	42	-1	0	0	0
CN(C)c1ccc(/C=N/NC(=O)c2ccco2)cc1	0.2	84*	12	1	0	14
Cc1nc(CC(=O)N2CCN(c3cccc(C)c3C)CC2)cs1	1.1	-6	28	0	0	13
Cc1ccc(/C=N/n2c(C)nnc2C)o1	1	-4	-1	0	1	14
CCCCn1c(N)c(N(CCC(C)C)C(=O)COC(=O)c2ccccc2)c(=O)[nH]c1=O	1.1	-5	0	1	0	/
Cc1c(C(C)O)nnn1-c1nonc1N (configuration not stated)	1	-5	-2	0	-4	4
N/C(Cc1cccc2ccccc12)=N\OC(=O)c1cccs1	1	-2	-2	0	0	5
Oc1cccc(/C=N/Nc2cccc3cccnc23)c1	0.2	81*	6	0	0	/
CC(C)Oc1cccc(-c2cc(C(=O)N3CCN(S(C)(=O)=O)CC3)c3ccccc3n2)c1	0.5	52*	3	3	1	1
CN(C)CCNC(=O)c1cc2sc3ccccc3c2s1	1	2	10	1	-1	/
O=C(O)/C=C/c1cccc(NC(=O)c2ccc(Cl)cc2)c1	0.3	68*	-1	0	-1	/
Cc1cccc(/C=C2\CCC(=C3SCCCS3)C2=O)c1	0.1	93*	0	0	-3	19
Cc1ccc(NC(=O)c2ccc3ccccc3n2)nc1	0.3	73*	31	1	4	4
O=C(N/N=C1\C/C(=N\NC(=O)c2ccncc2)c2ccccc21)c1ccncc1	0.3	69*	0	0	-2	/
Cc1cc(C)c2cc(C#N)c(N3CCCC3)nc2c1	1	-2	10	1	2	38*
CCOC(=O)C(=O)NNc1ccccc1C	1	-4	1	/	0	4
CCOC(=O)Cc1csc(NC(=S)NC(=O)c2ccc(Cl)cc2)n1	0.4	59*	5	0	-4	16
CCCCCCc1nc2ccccc2c(=O)n1NC(=O)c1c(O)c2cccc3c2n(c1=O)CCC3	1.1	-8	0	1	0	2
CC(=O)Nc1ccc(/C=N/OCC(=O)Nc2ccc(C)cc2)cc1	1	-3	24	1	/	38*
CCCN(CCC)CCCn1c(=O)[nH]c2ccccc21	1	0	2	0	0	/
Cc1nn(-c2ccccc2)c(Cl)c1/C=N/Nc1nc2ccccc2[nH]1	0.4	65*	16	2	1	1
COc1cccc(/C=N/N2CCN(c3ccccc3OC)CC2)c1	0.9	12	3	0	0	49*
COc1ccc(/C=C2/SC(=O)N(CC(=O)Nc3cc(C)on3)C2=O)cc1OC	1	-1	-6	0	0	23
